Results as given in ChEMBL document CHEMBL4371070, “Design, synthesis of novel purin-6-one derivatives as phosphodiesterase 2 (PDE2) inhibitors: The neuroprotective and anxiolytic-like effects” (Bioorg Med Chem Lett, 2019).
Activity calls are given as the source filed them. The rule behind the calls is not given here.

Experiments:
[1] = target: cGMP-dependent 3',5'-cyclic phosphodiesterase (Homo sapiens, UniProt O00408); experiment: Inhibition of PDE2 (unknown origin) using [3H]cAMP or [3H]cGMP as substrate measured after 30 mins by liquid scintillation counting method
Phosphodiesterase 4 = Phosphodiesterase 4 (Homo sapiens, UniProt P27815+Q08499+Q07343+Q08493); experiment: Inhibition of PDE4 (unknown origin) using [3H]cAMP or [3H]cGMP as substrate measured after 30 mins by liquid scintillation counting method; type: protein assay
[2] = target: cAMP and cAMP-inhibited cGMP 3',5'-cyclic phosphodiesterase 10A (Homo sapiens, UniProt Q9Y233); experiment: Inhibition of PDE10 (unknown origin) using [3H]cAMP or [3H]cGMP as substrate measured after 30 mins by liquid scintillation counting method
Phosphodiesterase 1 = Phosphodiesterase 1 (Homo sapiens, UniProt P54750+Q01064+Q14123); experiment: Inhibition of PDE1 (unknown origin) using [3H]cAMP or [3H]cGMP as substrate measured after 30 mins by liquid scintillation counting method; type: protein assay
[3] = target: cGMP-specific 3',5'-cyclic phosphodiesterase (Homo sapiens, UniProt O76074); experiment: Inhibition of PDE5 (unknown origin) using [3H]cAMP or [3H]cGMP as substrate measured after 30 mins by liquid scintillation counting method
[4] = target: High affinity cGMP-specific 3',5'-cyclic phosphodiesterase 9A (Homo sapiens, UniProt O76083); experiment: Inhibition of PDE9 (unknown origin) using [3H]cAMP or [3H]cGMP as substrate measured after 30 mins by liquid scintillation counting method
Mus musculus [5] = species: Mus musculus; experiment: Inhibition of PDE2 in mouse HT22 cells assessed as suppression of corticosterone-induced decrease in cGMP level at 1 uM after 24 hrs by ELISA; type: cell-based
Outline: (§1)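 Corticosterone at 100 μM applied to HT-22 cells for 30 min, followed by compound for 24 h. Intracellular cGMP and cAMP levels measured. Mean ± SEM, n = 6; compared with vehicle-treated corticosterone group.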

Mus musculus [6] = experiment: Anxiolytic activity in ICR mouse model of chronic stress-induced cognitive impairment assessed as increase in time spent in open arms at 0.5 mg/kg, ip measured for 5 mins test period by elevated plus maze test; type: functional, organism-based
Outline: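 Chronically stressed mice given the reference drug at 0.5 mg/kg i.p., then tested in the elevated plus-maze for open-arm measures. Mean ± SEM, n = 6, versus vehicle-treated stressed group.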

Mus musculus [7] = species: Mus musculus; experiment: Inhibition of PDE2 in mouse HT22 cells assessed as suppression of corticosterone-induced decrease in cAMP level at 1 uM after 24 hrs by ELISA; type: cell-based; outline: as §1
Mus musculus [8] = experiment: Anxiolytic activity in ICR mouse model of chronic stress-induced cognitive impairment assessed as increase in time spent in open arms at 2 mg/kg, ip measured for 5 mins test period by elevated plus maze test; type: functional, organism-based
[9] = Ratio of drug level in ICR mouse brain to plasma at 2 mg/kg, po measured after 0.5 hrs by LC-MS/MS analysis; type: ADME, organism-based; settings: brain and plasma, read-out: BPR
Outline: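 Oral dose of 2 mg/kg in mice. Brain and plasma drug levels taken at 0.5 h after oral administration, and expressed as brain-to-plasma ratio.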

[10] = Cmax in ICR mouse at 2 mg/kg, po by LC-MS/MS analysis; type: ADME, organism-based; design: dose 2 mg/kg, route oral; settings: in vivo
[11] = Toxicity in ICR mouse assessed as effect on locomotory activity at 0.5 to 2 mg/kg, ig administered as single dose via gavage measured for 10 mins; type: organism-based; settings: in vivo, po
Outline: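 Locomotor activity test in chronically stressed mice; locomotion counts recorded 10 minutes after a single oral treatment. Mean ± SEM, n = 6.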

[12] = AUC (0 to infinity) in ICR mouse at 2 mg/kg, po by LC-MS/MS analysis; type: ADME, organism-based; design: dose 2 mg/kg, time infinity, route oral; settings: in vivo
[13] = Tmax in ICR mouse at 2 mg/kg, po by LC-MS/MS analysis; type: ADME, organism-based; settings: in vivo
[14] = Half life in ICR mouse at 2 mg/kg, po by LC-MS/MS analysis; type: ADME, organism-based; settings: in vivo

Sequence of cGMP-dependent 3',5'-cyclic phosphodiesterase (O00408 whole entry): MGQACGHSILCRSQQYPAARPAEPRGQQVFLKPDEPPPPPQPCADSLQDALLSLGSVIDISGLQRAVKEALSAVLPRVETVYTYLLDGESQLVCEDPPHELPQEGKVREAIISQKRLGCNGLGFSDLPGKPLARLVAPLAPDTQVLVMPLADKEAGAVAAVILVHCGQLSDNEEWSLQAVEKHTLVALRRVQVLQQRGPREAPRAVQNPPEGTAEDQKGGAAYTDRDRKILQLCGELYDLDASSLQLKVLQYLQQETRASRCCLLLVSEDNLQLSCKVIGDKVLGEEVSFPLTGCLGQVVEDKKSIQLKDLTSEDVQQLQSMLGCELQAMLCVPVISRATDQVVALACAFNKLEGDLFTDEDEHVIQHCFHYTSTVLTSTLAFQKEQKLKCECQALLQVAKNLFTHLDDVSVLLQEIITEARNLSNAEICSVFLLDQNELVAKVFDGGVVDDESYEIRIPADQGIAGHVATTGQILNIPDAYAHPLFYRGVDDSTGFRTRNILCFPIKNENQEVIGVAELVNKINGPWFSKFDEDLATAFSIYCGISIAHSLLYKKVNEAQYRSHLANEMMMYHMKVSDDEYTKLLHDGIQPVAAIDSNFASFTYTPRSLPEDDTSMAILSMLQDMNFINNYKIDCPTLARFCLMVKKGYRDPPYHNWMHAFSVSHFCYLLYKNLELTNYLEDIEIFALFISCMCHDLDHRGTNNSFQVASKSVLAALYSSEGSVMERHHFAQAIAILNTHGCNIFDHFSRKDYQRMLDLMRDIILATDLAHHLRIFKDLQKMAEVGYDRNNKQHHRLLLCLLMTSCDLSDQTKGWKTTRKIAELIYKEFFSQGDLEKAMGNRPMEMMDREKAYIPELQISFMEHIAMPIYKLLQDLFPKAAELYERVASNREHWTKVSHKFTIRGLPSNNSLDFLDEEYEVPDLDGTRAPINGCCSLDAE
Sequence of High affinity cGMP-specific 3',5'-cyclic phosphodiesterase 9A (O76083 whole entry): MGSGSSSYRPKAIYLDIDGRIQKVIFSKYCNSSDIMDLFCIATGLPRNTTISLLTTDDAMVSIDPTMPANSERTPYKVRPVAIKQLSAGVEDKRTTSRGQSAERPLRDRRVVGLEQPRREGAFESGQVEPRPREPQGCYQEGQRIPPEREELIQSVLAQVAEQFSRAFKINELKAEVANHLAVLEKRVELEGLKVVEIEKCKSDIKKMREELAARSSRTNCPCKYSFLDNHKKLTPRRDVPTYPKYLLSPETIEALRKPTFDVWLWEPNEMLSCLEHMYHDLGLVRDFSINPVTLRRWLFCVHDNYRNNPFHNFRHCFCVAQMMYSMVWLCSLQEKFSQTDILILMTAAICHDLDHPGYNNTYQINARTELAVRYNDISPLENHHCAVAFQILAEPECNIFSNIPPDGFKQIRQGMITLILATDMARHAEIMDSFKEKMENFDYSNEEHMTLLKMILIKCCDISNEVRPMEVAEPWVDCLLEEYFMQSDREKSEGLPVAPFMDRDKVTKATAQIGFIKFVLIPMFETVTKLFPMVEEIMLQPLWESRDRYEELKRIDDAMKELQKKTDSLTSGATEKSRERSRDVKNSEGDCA
Sequence of cAMP and cAMP-inhibited cGMP 3',5'-cyclic phosphodiesterase 10A (Q9Y233 whole entry): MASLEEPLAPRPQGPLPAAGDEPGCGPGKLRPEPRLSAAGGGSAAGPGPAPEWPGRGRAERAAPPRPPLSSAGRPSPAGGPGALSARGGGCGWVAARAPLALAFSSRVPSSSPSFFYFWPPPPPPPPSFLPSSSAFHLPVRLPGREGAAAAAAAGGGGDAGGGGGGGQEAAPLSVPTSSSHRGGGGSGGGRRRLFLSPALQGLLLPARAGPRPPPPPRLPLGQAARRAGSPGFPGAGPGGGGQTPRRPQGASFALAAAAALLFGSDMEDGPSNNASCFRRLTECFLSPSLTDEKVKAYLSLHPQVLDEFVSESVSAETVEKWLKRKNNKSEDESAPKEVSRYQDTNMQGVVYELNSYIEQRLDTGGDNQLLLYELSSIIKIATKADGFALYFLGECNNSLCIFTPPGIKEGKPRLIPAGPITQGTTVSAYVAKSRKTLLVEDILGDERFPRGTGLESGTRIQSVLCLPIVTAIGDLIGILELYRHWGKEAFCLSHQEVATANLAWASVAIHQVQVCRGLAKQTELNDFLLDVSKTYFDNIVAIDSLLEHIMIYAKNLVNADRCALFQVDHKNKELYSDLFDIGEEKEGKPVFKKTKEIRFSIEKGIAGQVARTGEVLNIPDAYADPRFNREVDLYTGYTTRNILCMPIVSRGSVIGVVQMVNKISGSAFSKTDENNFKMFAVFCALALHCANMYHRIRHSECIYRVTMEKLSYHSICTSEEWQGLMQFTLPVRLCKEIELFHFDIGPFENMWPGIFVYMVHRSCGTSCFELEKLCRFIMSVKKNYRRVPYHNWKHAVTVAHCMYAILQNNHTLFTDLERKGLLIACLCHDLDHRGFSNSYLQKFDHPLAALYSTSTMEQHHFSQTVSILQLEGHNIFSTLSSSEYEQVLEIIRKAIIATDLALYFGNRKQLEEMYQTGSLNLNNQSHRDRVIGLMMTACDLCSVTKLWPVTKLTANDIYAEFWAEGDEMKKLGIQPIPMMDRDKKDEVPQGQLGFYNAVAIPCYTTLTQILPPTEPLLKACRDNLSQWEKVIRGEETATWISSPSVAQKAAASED

Q: With `CCCCn1cnc2c(=O)[nH]c(Cc3ccccc3)nc21` as the molecule, how does the IC50 [1] read?
A: The IC50 was 4.32 µM.

Q: Which IC50 [1] does the source give for `COc1ccc(CCn2cnc3c(=O)[nH]c(Cc4ccccc4)nc32)cc1OC` here?
A: The IC50 was 40.3 µM.

Q: Which IC50 [1] does the source give for `O=c1[nH]c(Cc2ccccc2)nc2c1ncn2Cc1ccc2ccccc2c1` here?
A: Its IC50 is 3.99 µM.

Q: With `CCCCCCn1cnc2c(=O)[nH]c(Cc3ccc(OC)cc3)nc21` as the molecule, how does the IC50 [1] read?
A: The IC50 was 3.79 µM.

Q: With `CCCCCCCCn1cnc2c(=O)[nH]c(Cc3ccccc3)nc21` as the molecule, how does the IC50 [1] read?
A: The IC50 was 4.28 µM.

Q: Which IC50 (Phosphodiesterase 4) does the source give for `CCCCC(CC)Cn1cnc2c(=O)[nH]c(Cc3ccc(OCc4ccccc4)cc3)nc21` (stereo unspecified) here?
A: Its IC50 is over 500 µM.

Q: What about the IC50 [2] of the same molecule?
A: Its IC50 is over 500 µM.

Q: What about the IC50 (Phosphodiesterase 1) of the same molecule?
A: Its IC50 is over 500 µM.

Q: And the IC50 [3]?
A: Its IC50 is over 500 µM.

Q: And the IC50 [1]?
A: The IC50 was 0.072 µM.

Q: And the IC50 [4]?
A: Its IC50 is 13.9 µM.

Q: Which inhibition (Mus musculus [5]) does the source give for `COc1ccc(Cc2nc(O)c3c(C)nc([C@@H](CCCc4ccccc4)[C@@H](C)O)n3n2)cc1OC` here?
A: Its inhibition is “Active”.

Q: What about the Activity (Mus musculus [6]) of the same molecule?
A: The Activity was “inactive”.

Q: And the inhibition (Mus musculus [7])?
A: Its inhibition is “Active”.

Q: With `COc1cccc(CCn2cnc3c(=O)[nH]c(Cc4ccccc4)nc32)c1` as the molecule, how does the IC50 [1] read?
A: The IC50 was 11 µM.

Q: For `CN1C(=O)CN=C(c2ccccc2)c2cc(Cl)ccc21`, which Activity (Mus musculus [8]) is on record?
A: The Activity was “Active”.

Q: With `COc1ccc(CCn2cnc3c(=O)[nH]c(Cc4ccc(OCc5ccccc5)cc4)nc32)cc1OC` as the molecule, how does the IC50 [1] read?
A: The IC50 was over 50 µM.

Q: For `CCCCCCCCn1cnc2c(=O)[nH]c(Cc3ccc(OCc4ccccc4)cc3)nc21`, which IC50 [1] is on record?
A: The IC50 was 2.63 µM.

Q: Which IC50 [1] does the source give for `CCCCCCn1cnc2c(=O)[nH]c(Cc3ccccc3)nc21` here?
A: The IC50 was 5.94 µM.

Q: With `CC(CCc1ccccc1)n1cnc2c(=O)[nH]c(Cc3ccccc3)nc21` (stereo unspecified) as the molecule, how does the IC50 [1] read?
A: Its IC50 is 0.31 µM.

Q: Which results are given for `CCCCC(CC)Cn1cnc2c(=O)[nH]c(Cc3ccc(OC)cc3)nc21` (stereo unspecified)?
A: IC50 (Phosphodiesterase 4): > 500 µM; IC50 [2]: > 500 µM; Kp at 0.5 h [9]: 0.56; Cmax [10]: 0.511 µg/mL; IC50 (Phosphodiesterase 1): > 500 µM; IC50 [3]: > 500 µM; Activity [11]: Non-Toxic; AUC(0-inf) [12]: 0.646 µg·h/mL; IC50 [1]: 0.081 µM; Tmax [13]: 31.8 min; IC50 [4]: 32.3 µM; half-life [14]: 84 min

Q: Which IC50 [1] does the source give for `CCCCn1cnc2c(=O)[nH]c(Cc3ccc(OCc4ccccc4)cc3)nc21` here?
A: Its IC50 is 5.46 µM.

Q: With `CCCCn1cnc2c(=O)[nH]c(Cc3ccc(OC)cc3)nc21` as the molecule, how does the IC50 [1] read?
A: Its IC50 is 1.94 µM.

Q: Which IC50 [1] does the source give for `O=c1[nH]c(Cc2ccccc2)nc2c1ncn2CCc1ccccc1` here?
A: Its IC50 is 7.27 µM.

Q: With `CCCCC(CC)Cn1cnc2c(=O)[nH]c(Cc3ccccc3)nc21` (stereo unspecified) as the molecule, how does the IC50 [1] read?
A: The IC50 was 1.24 µM.

Q: For `CCCCCCn1cnc2c(=O)[nH]c(Cc3ccc(OCc4ccccc4)cc3)nc21`, which IC50 [1] is on record?
A: Its IC50 is 3.91 µM.

Q: Which IC50 [1] does the source give for `CC(c1cccc2ccccc12)N1C=NC2C(=O)NC(Cc3ccccc3)=NC21` (stereo unspecified) here?
A: Its IC50 is 0.57 µM.

Q: For `O=c1[nH]c(Cc2ccc(OCc3ccccc3)cc2)nc2c1ncn2CCc1ccccc1`, which IC50 [1] is on record?
A: The IC50 was 5.8 µM.

Q: For `O=c1[nH]c(Cc2ccccc2)nc2c1ncn2CCc1c[nH]c2ccccc12`, which IC50 [1] is on record?
A: The IC50 was over 50 µM.

Q: With `O=c1[nH]c(Cc2ccccc2)nc2c1ncn2CCc1cccs1` as the molecule, how does the IC50 [1] read?
A: Its IC50 is 17 µM.
